Key:
Cynomolgus monkey [1] = test: Uptake in anesthetized cynomolgus monkey putamen after 35.0 mins; type: ADME, organism-based; conditions: in vivo
In short: (§1)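 Baseline microPET (Concorde P4) scan in anesthetized cynomolgus monkeys after injection of the carbon-11 labeled tracer, with no chase drug. Regional brain time-activity curves were followed over the scan. Tracer radiochemical purity and specific activity were determined by analytical HPLC at the time of injection.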

Cynomolgus monkey [2] = test: Uptake in anesthetized cynomolgus monkey putamen after 125.0 mins; type: ADME, organism-based; conditions: in vivo; in short: as §1
Cynomolgus monkey [3] = test: Uptake in anesthetized cynomolgus monkey frontal after 105.0 mins; type: ADME, organism-based, Frontal cortex; conditions: in vivo, 1.75 h
In short: (§2)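 Baseline microPET scan (P4 scanner) of anesthetized cynomolgus monkeys after injection of the carbon-11 labelled nortropane tracer. Two baseline studies were run per tracer. Radioactivity was followed over time in regional brain time-activity curves.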

Cynomolgus monkey [4] = test: Uptake in anesthetized cynomolgus monkey occipital after 0.5 mins; type: ADME, organism-based, Occipital cortex; conditions: in vivo; in short: as §2
Cynomolgus monkey [5] = test: Uptake in anesthetized cynomolgus monkey pons after 125.0 mins; type: ADME, organism-based; conditions: in vivo; in short: as §1
Cynomolgus monkey [6] = test: Uptake in anesthetized cynomolgus monkey caudate after 115.0 mins; type: ADME, organism-based, Caudate nucleus; conditions: in vivo
In short: (§3)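 Baseline microPET (Concorde P4) regional brain time-activity curves in anesthetized cynomolgus monkey following injection of the [11C]-labelled tracer, with radioactivity followed over the scan.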

Cynomolgus monkey [7] = test: Uptake in anesthetized cynomolgus monkey putamen after 135.0 mins; type: ADME, organism-based; conditions: in vivo, 2.25 h; in short: as §1
Cynomolgus monkey [8] = test: Uptake in anesthetized cynomolgus monkey midbrain after 35.0 mins; type: ADME, organism-based; conditions: in vivo; in short: as §2
Cynomolgus monkey [9] = test: Uptake in anesthetized cynomolgus monkey midbrain after 95.0 mins; type: ADME, organism-based; conditions: in vivo; in short: as §2
Cynomolgus monkey [10] = test: Uptake in anesthetized cynomolgus monkey putamen after 27.5 mins; type: ADME, organism-based; conditions: in vivo; in short: as §1
Cynomolgus monkey [11] = test: Uptake in anesthetized cynomolgus monkey medulla after 75.0 mins; type: ADME, organism-based, Medulla of organ; conditions: in vivo, 1.25 h; in short: as §2
Cynomolgus monkey [12] = test: Uptake in anesthetized cynomolgus monkey medulla after 6.5 mins; type: ADME, organism-based, Medulla of organ; conditions: in vivo; in short: as §2
Cynomolgus monkey [13] = test: Uptake in anesthetized cynomolgus monkey pons after 1.5 mins; type: ADME, organism-based, Macaca mulatta; conditions: rhesus monkey, in vivo, 0.025 h; in short: as §2
Cynomolgus monkey [14] = test: Uptake in anesthetized cynomolgus monkey thalamus after 45.0 mins; type: ADME, organism-based; conditions: in vivo, 0.75 h; in short: as §1
Cynomolgus monkey [15] = test: Uptake in anesthetized cynomolgus monkey cerebellum after 115.0 mins; type: ADME, organism-based; conditions: in vivo; in short: as §3
Cynomolgus monkey [16] = test: Uptake in anesthetized cynomolgus monkey caudate after 2.5 mins; type: ADME, organism-based, Caudate nucleus; conditions: in vivo; in short: as §3
Cynomolgus monkey [17] = test: Uptake in anesthetized cynomolgus monkey thalamus after 125.0 mins; type: ADME, organism-based; conditions: in vivo; in short: as §1
Cynomolgus monkey [18] = test: Ratio of uptake in frontal to cerebellum of anesthetized cynomolgus monkey after 65 mins; type: ADME, organism-based; conditions: in vivo
In short: (§4)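 Baseline microPET (Concorde P4) in anesthetized cynomolgus monkey after injection of the [11C]-labelled tracer. Regional time-activity curves were taken, and each region's uptake was divided by cerebellum uptake (low-SERT reference) at 65, 85 and 105 min postinjection.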

Cynomolgus monkey [19] = test: Ratio of uptake in midbrain to cerebellum of anesthetized cynomolgus monkey after 65 mins; type: ADME, organism-based; conditions: in vivo; in short: as §4
Cynomolgus monkey [20] = test: Uptake in anesthetized cynomolgus monkey medulla after 65.0 mins; type: ADME, organism-based, Medulla of organ; conditions: in vivo; in short: as §2
Cynomolgus monkey [21] = test: Uptake in anesthetized cynomolgus monkey thalamus after 3.5 mins; type: ADME, organism-based; conditions: in vivo; in short: as §1
Cynomolgus monkey [22] = test: Uptake in anesthetized cynomolgus monkey pons after 45.0 mins; type: ADME, organism-based; conditions: in vivo, 0.75 h; in short: as §1
Cynomolgus monkey [23] = test: Uptake in anesthetized cynomolgus monkey putamen after 2.5 mins; type: ADME, organism-based; conditions: in vivo; in short: as §1
Cynomolgus monkey [24] = test: Uptake in anesthetized cynomolgus monkey occipital after 15.5 mins; type: ADME, organism-based, Macaca mulatta, Occipital cortex; conditions: rhesus monkey, in vivo; in short: as §2
Cynomolgus monkey [25] = test: Ratio of uptake in pons to cerebellum of anesthetized cynomolgus monkey after 65 mins; type: ADME, organism-based; conditions: in vivo; in short: as §4
Cynomolgus monkey [26] = test: Uptake in anesthetized cynomolgus monkey frontal after 135.0 mins; type: ADME, organism-based, Frontal cortex; conditions: in vivo, 2.25 h; in short: as §2
Cynomolgus monkey [27] = test: Uptake in anesthetized cynomolgus monkey cerebellum after 1.5 mins; type: ADME, organism-based; conditions: in vivo, 0.025 h; in short: as §3
Cynomolgus monkey [28] = test: Ratio of uptake in putamen to cerebellum of anesthetized cynomolgus monkey after 85 mins; type: ADME, organism-based; conditions: in vivo; in short: as §4
Cynomolgus monkey [29] = test: Ratio of uptake in frontal to cerebellum of anesthetized cynomolgus monkey after 105 mins; type: ADME, organism-based; conditions: in vivo, 1.75 h; in short: as §4
Cynomolgus monkey [30] = test: Uptake in anesthetized cynomolgus monkey cerebellum after 35.0 mins; type: ADME, organism-based, Macaca mulatta; conditions: rhesus monkey, in vivo; in short: as §3
Cynomolgus monkey [31] = test: Uptake in anesthetized cynomolgus monkey frontal after 22.5 mins; type: ADME, organism-based, Frontal cortex; conditions: in vivo, 0.375 h; in short: as §2
Cynomolgus monkey [32] = test: Uptake in anesthetized cynomolgus monkey putamen after 75.0 mins; type: ADME, organism-based; conditions: in vivo, 1.25 h; in short: as §1
Cynomolgus monkey [33] = test: Uptake in anesthetized cynomolgus monkey thalamus after 135.0 mins; type: ADME, organism-based; conditions: in vivo, 2.25 h; in short: as §1
Cynomolgus monkey [34] = test: Uptake in anesthetized cynomolgus monkey medulla after 4.5 mins; type: ADME, organism-based, Medulla of organ; conditions: in vivo, 0.075 h; in short: as §2
Cynomolgus monkey [35] = test: Uptake in anesthetized cynomolgus monkey frontal after 3.5 mins; type: ADME, organism-based, Frontal cortex; conditions: in vivo; in short: as §2
Cynomolgus monkey [36] = test: Uptake in anesthetized cynomolgus monkey cerebellum after 2.5 mins; type: ADME, organism-based, Macaca mulatta; conditions: rhesus monkey, in vivo; in short: as §3
Cynomolgus monkey [37] = test: Uptake in anesthetized cynomolgus monkey cerebellum after 125.0 mins; type: ADME, organism-based, Macaca mulatta; conditions: rhesus monkey, in vivo; in short: as §3
Cynomolgus monkey [38] = test: Uptake in anesthetized cynomolgus monkey midbrain after 55.0 mins; type: ADME, organism-based; conditions: in vivo; in short: as §2
Cynomolgus monkey [39] = test: Ratio of uptake in putamen to cerebellum of anesthetized cynomolgus monkey after 105 mins; type: ADME, organism-based; conditions: in vivo, 1.75 h; in short: as §4
Cynomolgus monkey [40] = test: Uptake in anesthetized cynomolgus monkey caudate after 45.0 mins; type: ADME, organism-based, Caudate nucleus; conditions: in vivo, 0.75 h; in short: as §3
Cynomolgus monkey [41] = test: Uptake in anesthetized cynomolgus monkey occipital after 65.0 mins; type: ADME, organism-based, Macaca mulatta, Occipital cortex; conditions: rhesus monkey, in vivo; in short: as §2
Cynomolgus monkey [42] = test: Uptake in anesthetized cynomolgus monkey thalamus after 85.0 mins; type: ADME, organism-based; conditions: in vivo; in short: as §1
Cynomolgus monkey [43] = test: Uptake in anesthetized cynomolgus monkey medulla after 0.5 mins; type: ADME, organism-based, Medulla of organ; conditions: in vivo; in short: as §2
Cynomolgus monkey [44] = test: Uptake in anesthetized cynomolgus monkey pons after 18.5 mins; type: ADME, organism-based; conditions: in vivo; in short: as §1
Cynomolgus monkey [45] = test: Uptake in anesthetized cynomolgus monkey pons after 27.5 mins; type: ADME, organism-based; conditions: in vivo; in short: as §1
Cynomolgus monkey [46] = test: Uptake in anesthetized cynomolgus monkey frontal after 0.5 mins; type: ADME, organism-based, Frontal cortex; conditions: in vivo; in short: as §3
Cynomolgus monkey [47] = test: Uptake in anesthetized cynomolgus monkey thalamus after 115.0 mins; type: ADME, organism-based; conditions: in vivo; in short: as §1
Cynomolgus monkey [48] = test: Uptake in anesthetized cynomolgus monkey caudate after 125.0 mins; type: ADME, organism-based, Caudate nucleus; conditions: in vivo; in short: as §3
Cynomolgus monkey [49] = test: Ratio of uptake in medulla to cerebellum of anesthetized cynomolgus monkey after 105 mins; type: ADME, organism-based; conditions: in vivo, 1.75 h; in short: as §4
Cynomolgus monkey [50] = test: Uptake in anesthetized cynomolgus monkey midbrain after 0.5 mins; type: ADME, organism-based; conditions: in vivo; in short: as §2
Cynomolgus monkey [51] = test: Uptake in anesthetized cynomolgus monkey pons after 135.0 mins; type: ADME, organism-based; conditions: in vivo, 2.25 h; in short: as §1
Cynomolgus monkey [52] = test: Uptake in anesthetized cynomolgus monkey midbrain after 105.0 mins; type: ADME, organism-based; conditions: in vivo, 1.75 h; in short: as §2
Cynomolgus monkey [53] = test: Ratio of uptake in pons to cerebellum of anesthetized cynomolgus monkey after 85 mins; type: ADME, organism-based; conditions: in vivo; in short: as §4
Cynomolgus monkey [54] = test: Uptake in anesthetized cynomolgus monkey frontal after 4.5 mins; type: ADME, organism-based, Frontal cortex; conditions: in vivo, 0.075 h; in short: as §2
Cynomolgus monkey [55] = test: Uptake in anesthetized cynomolgus monkey caudate after 0.5 mins; type: ADME, organism-based, Caudate nucleus; conditions: in vivo; in short: as §3

## [11CH3]OC(=O)[C@@H]1C2CCC(C[C@@H]1c1cccc(/C=C/Br)c1)N2 (stereo not given in full)
Cynomolgus monkey [1]
  Drug uptake: 7
Cynomolgus monkey [2]
  Drug uptake: 6.69
Cynomolgus monkey [3]
  Drug uptake: 3.7
Cynomolgus monkey [4]
  Drug uptake: 0.01
Cynomolgus monkey [5]
  Drug uptake: 6.47
Cynomolgus monkey [6]
  Drug uptake: 6.42
Cynomolgus monkey [7]
  Drug uptake: 6.51
Cynomolgus monkey [8]
  Drug uptake: 7.4
Cynomolgus monkey [9]
  Drug uptake: 7.89
Cynomolgus monkey [10]
  Drug uptake: 6.85
Cynomolgus monkey [11]
  Drug uptake: 7.18
Cynomolgus monkey [12]
  Drug uptake: 5.27
Cynomolgus monkey [13]
  Drug uptake: 0.34
Cynomolgus monkey [14]
  Drug uptake: 6.07
Cynomolgus monkey [15]
  Drug uptake: 3.76
Cynomolgus monkey [16]
  Drug uptake: 0.73
Cynomolgus monkey [17]
  Drug uptake: 6.09
Cynomolgus monkey [18]
  Ratio: 1
Cynomolgus monkey [19]
  Ratio: 1.6
Cynomolgus monkey [20]
  Drug uptake: 7.11
Cynomolgus monkey [21]
  Drug uptake: 1.54
Cynomolgus monkey [22]
  Drug uptake: 6.91
Cynomolgus monkey [23]
  Drug uptake: 1.01
Cynomolgus monkey [24]
  Drug uptake: 4.55
Cynomolgus monkey [25]
  Ratio: 1.5
Cynomolgus monkey [26]
  Drug uptake: 3.43
Cynomolgus monkey [27]
  Drug uptake: 0.35
Cynomolgus monkey [28]
  Ratio: 1.6
Cynomolgus monkey [29]
  Ratio: 1.2
Cynomolgus monkey [30]
  Drug uptake: 5.92
Cynomolgus monkey [31]
  Drug uptake: 3.47
Cynomolgus monkey [32]
  Drug uptake: 7.45
Cynomolgus monkey [33]
  Drug uptake: 5.83
Cynomolgus monkey [34]
  Drug uptake: 3.57
Cynomolgus monkey [35]
  Drug uptake: 1.07
Cynomolgus monkey [36]
  Drug uptake: 1.1
Cynomolgus monkey [37]
  Drug uptake: 3.74
Cynomolgus monkey [38]
  Drug uptake: 7.74
Cynomolgus monkey [39]
  Ratio: 1.8
Cynomolgus monkey [40]
  Drug uptake: 6.63
Cynomolgus monkey [41]
  Drug uptake: 5.14
Cynomolgus monkey [42]
  Drug uptake: 6.55
Cynomolgus monkey [43]
  Drug uptake: 0.02
Cynomolgus monkey [44]
  Drug uptake: 6.46
Cynomolgus monkey [45]
  Drug uptake: 6.51
Cynomolgus monkey [46]
  Drug uptake: 0.01
Cynomolgus monkey [47]
  Drug uptake: 6.26
Cynomolgus monkey [48]
  Drug uptake: 5.66
Cynomolgus monkey [49]
  Ratio: 1.7
Cynomolgus monkey [50]
  Drug uptake: 0.01
Cynomolgus monkey [51]
  Drug uptake: 7.4
Cynomolgus monkey [52]
  Drug uptake: 7.72
Cynomolgus monkey [53]
  Ratio: 1.6
Cynomolgus monkey [54]
  Drug uptake: 1.57
Cynomolgus monkey [55]
  Drug uptake: 0.01
